These results are taken from article PMC5835416 (Biochimica et biophysica acta, 2018).

Series [1] deals with T1, tear lipocalin (Homo sapiens, UniProt P31025). The series can be described thus: Linear spectral summation. It counts as binding. To be noted: apparent, tear lipocalin 10 μM, pH 7.3. An outline of the steps:
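Each spectrum fitted as linear sum of bound reference (2 μM ligand + 10 μM protein), unbound reference (2 μM ligand in buffer) and baseline, yielding bound and free ligand. Triplicate means fitted to hyperbola or Hill equation.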

The nature of series [2]: Centrifugal precipitation of lipid in buffer without protein. The class given is physicochemical. As to conditions: 10 mM Na-phosphate pH 7.3; ~196,000 × g.
The target of series [3] is T1, tear lipocalin. The class given is binding. The gist of the method:
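Incubated 25°C 30 min or 34°C 16 h, then centrifuged ~196,000 × g, 1 h, same temperature. Bound (supernatant) and precipitated ligand quantified by absorbance via extinction coefficients. Lysozyme 10 μM as negative control. Triplicate means fitted to hyperbola and Hill equation.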

Series [4] deals with T1, tear lipocalin. Briefly: Fluorescence binding assay with NBD-labeled lipids. To be noted: 1 μM tear lipocalin; for fluorescence in the presence of tear lipocalin compared to the unbound label: 1 μM ligand; for Kd: apparent, pH 7.3. The gist of the method: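 After equilibration, fluorescence spectra recorded at 20°C, λex 420 nm. Relative intensity at 523 nm used to compute bound label. Triplicate runs, means taken. B/P versus unbound lipid fitted by nonlinear regression to a rectangular hyperbola or Hill equation, giving apparent Kd and n.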

Series [5] concerns the target T1, tear lipocalin. Briefly: DAUDA displacement fluorescence assay. It counts as binding. As to conditions: end of titration.
Where [6] appears, read: apparent, Hill equation fit, 10 μM (C6) or 20 μM (C12) tear lipocalin, 10 mM sodium phosphate pH 7.3.
The mark [7] stands for this setting: apparent, hyperbola fit, 10 μM (C6) or 20 μM (C12) tear lipocalin, 10 mM sodium phosphate pH 7.3.

Like-named read-outs stand apart in the source and are kept apart here.

T1 sequence (P31025 19-176): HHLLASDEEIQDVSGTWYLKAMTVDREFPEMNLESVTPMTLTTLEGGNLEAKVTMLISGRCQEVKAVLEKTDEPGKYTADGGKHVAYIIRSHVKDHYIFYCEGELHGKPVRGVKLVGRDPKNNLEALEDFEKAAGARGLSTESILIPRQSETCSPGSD

Turning to `CCCCCCCCCCCCC/C=C/[C@@H](O)[C@H](CO)NC(=O)CCCCCNc1ccc([N+](=O)[O-])c2nonc12` [C6-NBD ceramide, N-[6-[(7-nitro-2-1,3-benzoxadiazol-4-yl)amino]hexanoyl]-D-erythro-sphingosine], the Kd on tear lipocalin [1] (Hill equation fit) is 70 nM; at tear lipocalin [1] (hyperbola fit), 60 nM; on tear lipocalin [3] (setting [6]), 290 nM; at tear lipocalin [3] (setting [7]), 320 nM; on tear lipocalin [4] (Hill equation fit) it was 80 nM; at tear lipocalin [4] (hyperbola fit), 80 nM. In series [2], the precipitation in buffer result was “complete precipitation”. For the same molecule, at tear lipocalin [3] (fit not named), the “apparent dissociation constant (Kd)” value was “sub-micromolar”. Moreover, the “fluorescence in the presence of tear lipocalin compared to the unbound label” value at tear lipocalin [4] is “enhanced fluorescence”.

For `CCCCCCCCCCCCC/C=C/[C@@H](O)[C@H](CO)NC(=O)CCCCCCCCCCCNc1ccc([N+](=O)[O-])c2nonc12` [C12-NBD ceramide, N-[12-[(7-nitro-2-1,3-benzoxadiazol-4-yl)amino]dodecanoyl]-D-erythro-sphingosine], the precipitation in buffer entry in series [2] was “complete precipitation”. The Kd at tear lipocalin [3] (setting [6]) came out at 1060 nM; on tear lipocalin [3] (setting [7]), 1230 nM; on tear lipocalin [3] (read-out: apparent dissociation constant (Kd), fit not named), 1200 nM; on tear lipocalin [4] (Hill equation fit), 100 nM; on tear lipocalin [4] (hyperbola fit), 130 nM. Further, the “fluorescence in the presence of tear lipocalin compared to the unbound label” value on tear lipocalin [4] is on record as “enhanced fluorescence”.

For `CCCCCCCCCCCCC/C=C/[C@@H](O)[C@H](CO)NC(=O)CCCCCCCCCCCCCCCCC` [C18-ceramide, ceramide-N-(octadecanoyl) sphing-4-enine, also known as N-stearoyl-D-erythro-sphingosine], the “residual DAUDA fluorescence compared with stearic acid” value on tear lipocalin [5] is “twice as great”.
